Measured values taken from ChEMBL document CHEMBL5038571, “Design and Synthesis of EZH2-Based PROTACs to Degrade the PRC2 Complex for Targeting the Noncatalytic Activity of EZH2” (J Med Chem, 2021).
Calls of active or inactive are those of the source. No cut-off for these calls is given here.

Legend:
[1] = molecular target: T1, Protein cereblon/Histone-lysine N-methyltransferase EZH2 (Homo sapiens) (UniProt Q15910+Q96SW2); test: PROTAC activity at CRBN E3 ligase/EZH2 in PRC2 complex in human WSUDLCL2 cells assessed as induction of EZH2 degradation at 1 uM incubated for 48 hrs by Western blot analysis relative to control; format: cell-based
T1 sequence (Q15910 whole entry, looked up): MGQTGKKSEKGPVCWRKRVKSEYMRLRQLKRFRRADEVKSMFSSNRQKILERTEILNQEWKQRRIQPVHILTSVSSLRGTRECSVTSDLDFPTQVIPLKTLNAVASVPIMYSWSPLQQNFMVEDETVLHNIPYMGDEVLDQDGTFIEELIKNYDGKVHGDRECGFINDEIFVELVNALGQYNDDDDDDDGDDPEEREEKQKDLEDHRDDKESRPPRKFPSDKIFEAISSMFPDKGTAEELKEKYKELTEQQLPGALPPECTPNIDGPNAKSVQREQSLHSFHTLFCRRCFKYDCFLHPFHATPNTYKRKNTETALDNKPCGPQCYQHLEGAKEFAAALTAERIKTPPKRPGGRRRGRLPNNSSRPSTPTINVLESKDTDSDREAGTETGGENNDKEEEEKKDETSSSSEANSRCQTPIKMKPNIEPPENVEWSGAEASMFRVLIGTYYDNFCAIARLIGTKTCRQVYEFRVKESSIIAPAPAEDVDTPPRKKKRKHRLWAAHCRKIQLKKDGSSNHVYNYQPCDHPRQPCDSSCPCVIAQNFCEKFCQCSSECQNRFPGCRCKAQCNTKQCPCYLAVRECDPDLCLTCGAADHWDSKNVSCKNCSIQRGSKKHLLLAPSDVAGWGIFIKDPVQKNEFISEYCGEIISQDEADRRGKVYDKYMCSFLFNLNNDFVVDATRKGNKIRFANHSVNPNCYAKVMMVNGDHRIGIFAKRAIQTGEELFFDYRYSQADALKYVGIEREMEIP
T1 sequence (Q96SW2 whole entry, looked up): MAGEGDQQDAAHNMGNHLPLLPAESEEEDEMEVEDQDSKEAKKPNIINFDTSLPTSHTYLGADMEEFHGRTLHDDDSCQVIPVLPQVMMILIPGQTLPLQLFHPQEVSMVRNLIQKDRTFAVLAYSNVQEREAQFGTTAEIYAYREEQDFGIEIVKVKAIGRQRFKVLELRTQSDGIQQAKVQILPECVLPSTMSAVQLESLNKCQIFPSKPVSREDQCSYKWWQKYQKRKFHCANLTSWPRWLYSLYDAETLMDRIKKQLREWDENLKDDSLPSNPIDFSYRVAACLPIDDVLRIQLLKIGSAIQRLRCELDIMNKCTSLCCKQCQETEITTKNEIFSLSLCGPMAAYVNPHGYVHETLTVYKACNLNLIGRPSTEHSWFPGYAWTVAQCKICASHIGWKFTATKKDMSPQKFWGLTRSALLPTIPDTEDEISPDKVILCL
In short: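 WSU-DLCL-2 cells exposed to 1 μM compound for 48 h, with DMSO-treated cells as control. Bands quantified by densitometry and normalized to GAPDH. Mean SD from three independent experiments, t-test versus DMSO.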

[2] = molecular target: Histone-lysine N-methyltransferase EZH2 (Homo sapiens, UniProt Q15910); format: cell-based, Sf9
Histone-lysine N-methyltransferase EZH2, sequence (Q15910 whole entry): as the sequence (Q15910 whole entry, looked up) above

[3] = molecular target: T1, Protein cereblon/Histone-lysine N-methyltransferase EZH2 (Homo sapiens); test: PROTAC activity at CRBN E3 ligase/EZH2 in PRC2 complex in human WSUDLCL2 cells assessed as induction of EED degradation incubated for 48 hrs by Western blot analysis; format: cell-based; conditions: dose 1-10 µM
[4] = molecular target: T1, Protein cereblon/Histone-lysine N-methyltransferase EZH2 (Homo sapiens); test: PROTAC activity at CRBN E3 ligase/EZH2 in PRC2 complex in human WSUDLCL2 cells assessed as reduction in H3K27me3 level at 10 uM incubated for 48 hrs by Western blot analysis; format: cell-based
[5] = molecular target: T1, Protein cereblon/Histone-lysine N-methyltransferase EZH2 (Homo sapiens); test: PROTAC activity at CRBN E3 ligase/EZH2 in PRC2 complex in human WSUDLCL2 cells assessed as induction of EZH2 degradation by measuring reduction in EZH2 protein level at 1 uM measured up to 2 hrs by Western blot analysis; format: cell-based; conditions: time hrs <=2
[6] = molecular target: T1, Protein cereblon/Histone-lysine N-methyltransferase EZH2 (Homo sapiens); test: PROTAC activity at CRBN E3 ligase/EZH2 in PRC2 complex in human WSUDLCL2 cells assessed as effect on EZH2 mRNA expression at 1 uM incubated for 48 hrs by RT-qPCR analysis; format: cell-based
In short: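 WSU-DLCL-2 cells treated 48 h with 1 μM compound. Total RNA extracted with Trizol and reverse-transcribed. SYBR qPCR run as 95 °C 30 s, then 40 cycles of 95 °C 6 s and 60 °C 20 s. PRC2 subunit mRNA normalized to the DMSO-treated group; mean SD, t-test.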

[7] = molecular target: T1, Protein cereblon/Histone-lysine N-methyltransferase EZH2 (Homo sapiens); test: PROTAC activity at CRBN E3 ligase/EZH2 in PRC2 complex in human WSUDLCL2 cells assessed as downregulation of EZH2 expression at 1 uM pretreated with MG-132 for 4 hrs followed by compound addition and measured after 48 hrs by Western blot analysis; format: cell-based
In short: (§1)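 WSU-DLCL-2 cells pretreated 4 h with the named inhibitor, then compound added and incubated a further 48 h. EZH2, SUZ12, EED and RbAp48 measured by western blot (nitrocellulose transfer, skim-milk block, primary antibody overnight at 4 °C, chemiluminescent detection).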

[8] = molecular target: T1, Protein cereblon/Histone-lysine N-methyltransferase EZH2 (Homo sapiens); test: PROTAC activity at CRBN E3 ligase/EZH2 in PRC2 complex in human WSUDLCL2 cells assessed as downregulation of RbAp48 expression at 1 uM pretreated with MG-132 for 4 hrs followed by compound addition and measured after 48 hrs by Western blot analysis; format: cell-based; in short: as §1
[9] = molecular target: T1, Protein cereblon/Histone-lysine N-methyltransferase EZH2 (Homo sapiens); test: PROTAC activity at CRBN E3 ligase/EZH2 in PRC2 complex in human WSUDLCL2 cells assessed as downregulation of EZH2 expression at 1 uM pretreated with GSK126 for 4 hrs followed by compound addition and measured after 48 hrs by Western blot analysis; format: cell-based; in short: as §1
[10] = molecular target: T1, Protein cereblon/Histone-lysine N-methyltransferase EZH2 (Homo sapiens); test: PROTAC activity at CRBN E3 ligase/EZH2 in PRC2 complex in human WSUDLCL2 cells assessed as downregulation of RbAp48 expression at 1 uM pretreated with EED226 for 4 hrs followed by compound addition and measured after 48 hrs by Western blot analysis; format: cell-based; in short: as §1
[11] = molecular target: T1, Protein cereblon/Histone-lysine N-methyltransferase EZH2 (Homo sapiens); test: PROTAC activity at CRBN E3 ligase/EZH2 in PRC2 complex in human WSUDLCL2 cells assessed as increase in SUZ12 ubiquitination at 1 uM measured after 48 hrs by co-immunoprecipitation assay; format: cell-based
In short: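 WSU-DLCL-2 cells treated with 1 μM compound for 48 h and lysed in RIPA buffer. Lysates incubated with antibodies overnight at 4 °C, then 3 h with Protein G agarose beads at 4 °C. Proteins eluted in IP buffer and ubiquitination of the target probed by immunoblot.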

A549 [12] = test: Downregulation of […] mRNA expression in human A549 cells at 10 uM incubated for 48 hrs by qRT-PCR analysis; format: functional, cell-based
In short: (§2)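 Cells treated 48 h. Total RNA extracted with Trizol, reverse-transcribed, and SYBR RT-qPCR run: 95 °C 30 s, then 40 cycles of 95 °C 6 s and 60 °C 20 s. mRNA normalized to the DMSO-treated group. Mean SD of three independent experiments, t-test versus DMSO.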

A549 [13] = test: Downregulation of CENPK mRNA expression in human A549 cells at 10 uM incubated for 48 hrs by qRT-PCR analysis; format: functional, cell-based; in short: as §2
A549 [14] = test: Downregulation of CHEK1 mRNA expression in human A549 cells at 10 uM incubated for 48 hrs by qRT-PCR analysis; format: functional, cell-based; in short: as §2
NCI-H1299 = test: Downregulation of ARL6IP mRNA expression in human NCI-H1299 cells at 10 uM incubated for 48 hrs by qRT-PCR analysis; format: functional, cell-based; in short: as §2
[15] = molecular target: T2, Histone-lysine N-methyltransferase EZH1 (Homo sapiens, UniProt Q92800); test: Inhibition of recombinant full length human N-terminal FLAG-tagged EZH1 in PRC2 complex expressed in baculovirus system using SAM as substrate preincubated for 15 mins followed by substrate addition and measured after 60 mins by AlphaLISA immunodetection assay
T2 sequence (Q92800 whole entry): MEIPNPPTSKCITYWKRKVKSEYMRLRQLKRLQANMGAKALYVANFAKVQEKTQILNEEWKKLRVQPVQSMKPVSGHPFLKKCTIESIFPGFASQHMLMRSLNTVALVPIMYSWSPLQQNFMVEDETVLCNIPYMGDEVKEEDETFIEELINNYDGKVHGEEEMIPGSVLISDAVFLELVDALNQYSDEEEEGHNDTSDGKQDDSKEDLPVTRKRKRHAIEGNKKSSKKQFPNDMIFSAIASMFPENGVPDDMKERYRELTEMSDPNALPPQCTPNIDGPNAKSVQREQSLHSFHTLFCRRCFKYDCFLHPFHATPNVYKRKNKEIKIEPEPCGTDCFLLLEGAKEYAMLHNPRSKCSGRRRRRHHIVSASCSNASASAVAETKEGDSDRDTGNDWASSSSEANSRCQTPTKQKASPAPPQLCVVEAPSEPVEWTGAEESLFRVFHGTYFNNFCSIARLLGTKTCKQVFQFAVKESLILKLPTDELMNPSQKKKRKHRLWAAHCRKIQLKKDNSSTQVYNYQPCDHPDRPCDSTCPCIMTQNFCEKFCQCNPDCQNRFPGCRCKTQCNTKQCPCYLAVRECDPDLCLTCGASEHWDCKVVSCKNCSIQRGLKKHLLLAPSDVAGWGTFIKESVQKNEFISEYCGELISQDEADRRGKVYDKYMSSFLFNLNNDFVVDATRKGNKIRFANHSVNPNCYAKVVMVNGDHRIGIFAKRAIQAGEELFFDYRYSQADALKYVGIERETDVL

Activity [1]: 72% | IC50 [2]: 0.0027 µM | Activity [3]: Dose-Dependent Effect | Activity [4]: inactive | Activity [5]: Active | Activity [6]: inactive | Activity [7]: inactive | Activity [8]: inactive | Activity [9]: inactive | Activity [10]: Active | Activity [11]: Active | IC50 [15]: 0.179 µM
SMILES: CCN(c1cc(-c2ccc(CN3CCN(CCCCCCCOc4cccc5c4C(=O)N(C4CCC(=O)NC4=O)C5=O)CC3)cc2)cc(C(=O)NCc2c(C)cc(C)[nH]c2=O)c1C)C1CCOCC1 (stereo unspecified)
Activity (A549 [12]): Active | Activity (A549 [13]): Active | Activity (A549 [14]): Active | Activity (NCI-H1299): Active
